Data published in ChEMBL document CHEMBL3525986, “Nicotinamide N-oxidation by CYP2E1 in human liver microsomes” (Drug Metab Dispos, 2013).

Substrate: NC(=O)c1cccnc1
Assay: Drug metabolism in human liver microsomes assessed as CYP2E1-mediated nicotinamide N-oxide formation after 30 mins by HPLC analysis
Assay type: ADME
Outline: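 Pooled human liver microsomes at 1 mg/ml in 0.1 M NaH2PO4, pH 7.4, with 1mM NADPH were preincubated 2 min at 37°C. NAM was added at varied concentrations and run 30 min, then stopped with ice-cold methanol. N-oxide was measured by HILIC HPLC with UV at 254 nm against a standard curve. Km and Vmax came from a Michaelis-Menten nonlinear fit. Triplicates.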

B1: Cytochrome P450 2E1 (Homo sapiens) (protein)
chain: MSALGVTVALLVWAAFLLLVSMWRQVHSSWNLPPGPFPLPIIGNLFQLELKNIPKSFTRLAQRFGPVFTLYVGSQRMVVMHGYKAVKEALLDYKDEFSGRGDLPAFHAHRDRGIIFNNGPTWKDIRRFSLTTLRNYGMGKQGNESRIQREAHFLLEALRKTQGQPFDPTFLIGCAPCNVIADILFRKHFDYNDEKFLRLMYLFNENFHLLSTPWLQLYNNFPSFLHYLPGSHRKVIKNVAEVKEYVSERVKEHHQSLDPNCPRDLTDCLLVEMEKEKHSAERLYTMDGITVTVADLFFAGTETTSTTLRYGLLILMKYPEIEEKLHEEIDRVIGPSRIPAIKDRQEMPYMDAVVHEIQRFITLVPSNLPHEATRDTIFRGYLIPKGTVVVPTLDSVLYDNQEFPDPEKFKPEHFLNENGKFKYSDYFKPFSTGKRVCAGEGLARMELFLLLCAILQHFNLKPLVDPKDIDLSPIHIGFGCIPPRYKLCVIPRS
Km: 2980 µM | Vmax: 6.01e-05 µmol/min/mg
